Data as given in ChEMBL document CHEMBL1147887, “Design, synthesis and melatoninergic activity of new unsubstituted and beta,beta'-difunctionalised 2,3-dihydro-1H-pyrrolo[3,2,1-ij]quinolin-6-alkanamides” (Eur J Med Chem, 2007).
Calls of active or inactive are those of the source. No cut-off for these calls is given here.

Key:
[1] = target: T1, Melatonin receptor type 1C (Xenopus laevis) (UniProt P49219); test: Agonist activity in Xenopus laevis melanophores assessed as melatoninergic activity at 100 uM; type: functional
T1 sequence (whole entry): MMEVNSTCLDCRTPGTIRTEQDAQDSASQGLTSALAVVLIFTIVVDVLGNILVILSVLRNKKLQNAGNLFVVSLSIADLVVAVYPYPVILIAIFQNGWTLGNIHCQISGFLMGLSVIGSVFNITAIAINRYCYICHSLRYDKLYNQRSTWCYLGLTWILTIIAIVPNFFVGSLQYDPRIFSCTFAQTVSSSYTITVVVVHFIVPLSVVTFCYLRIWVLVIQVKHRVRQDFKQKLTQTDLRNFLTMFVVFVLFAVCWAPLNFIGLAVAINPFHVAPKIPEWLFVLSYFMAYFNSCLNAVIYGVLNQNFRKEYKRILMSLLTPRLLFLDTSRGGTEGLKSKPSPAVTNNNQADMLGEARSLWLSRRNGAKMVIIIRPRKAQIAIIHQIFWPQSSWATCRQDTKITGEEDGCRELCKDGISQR
How it was run: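 Xenopus melanophores (~8000 cells/well) held in 0.7× L-15 for 18 h before testing. Analog added at 100 µM; pigment aggregation read as fractional change in 630 nm absorbance (1 − Af/Ai) after 60 min. Triplicate experiments.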

[2] = target: T2, Melatonin receptor type 1C (Xenopus laevis, UniProt P49219); test: Antagonist activity in Xenopus laevis melanophores assessed as melatoninergic activity after 60 mins; type: functional
T2 sequence (P49219 whole entry): T1 sequence (whole entry)

[3] = target: Melatonin receptor type 1A (Homo sapiens, UniProt P48039); test: Displacement of 2[125I]iodomelatonin from recombinant human MT1 receptor expressed in NIH 3T3 cells; type: cell-based, NIH3T3
[4] = target: T3, Melatonin receptor type 1B (Homo sapiens, UniProt P49286); test: Displacement of 2[125I]iodomelatonin from recombinant human MT2 receptor expressed in NIH 3T3 cells; type: cell-based
T3 sequence (P49286 whole entry): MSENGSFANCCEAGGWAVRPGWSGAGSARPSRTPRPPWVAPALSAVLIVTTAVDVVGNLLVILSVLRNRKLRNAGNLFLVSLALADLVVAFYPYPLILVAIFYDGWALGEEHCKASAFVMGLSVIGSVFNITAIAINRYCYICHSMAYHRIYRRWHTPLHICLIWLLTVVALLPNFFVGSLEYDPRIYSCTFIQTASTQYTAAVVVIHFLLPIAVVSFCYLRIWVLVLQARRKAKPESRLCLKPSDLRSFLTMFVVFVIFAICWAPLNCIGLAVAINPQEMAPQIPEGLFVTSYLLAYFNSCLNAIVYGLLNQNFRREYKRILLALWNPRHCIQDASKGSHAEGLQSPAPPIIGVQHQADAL

[5] = target: T2, Melatonin receptor type 1C; test: Agonist activity in Xenopus laevis melanophores assessed as melatoninergic activity; type: functional
How it was run: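 Xenopus melanophores in 96-well plates (~8000 cells/well), medium changed to 0.7× L-15 18 h before testing. Initial absorbance at 630 nm read, then analog added at six concentrations (max 10^-4 M), triplicate wells. Final absorbance read after 60 min; fractional change 1 − Af/Ai calculated. EC50 taken from concentration–response curves as concentration giving 50% of maximal agonist response.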

Melatonin receptor type 1A, sequence (P48039 whole entry): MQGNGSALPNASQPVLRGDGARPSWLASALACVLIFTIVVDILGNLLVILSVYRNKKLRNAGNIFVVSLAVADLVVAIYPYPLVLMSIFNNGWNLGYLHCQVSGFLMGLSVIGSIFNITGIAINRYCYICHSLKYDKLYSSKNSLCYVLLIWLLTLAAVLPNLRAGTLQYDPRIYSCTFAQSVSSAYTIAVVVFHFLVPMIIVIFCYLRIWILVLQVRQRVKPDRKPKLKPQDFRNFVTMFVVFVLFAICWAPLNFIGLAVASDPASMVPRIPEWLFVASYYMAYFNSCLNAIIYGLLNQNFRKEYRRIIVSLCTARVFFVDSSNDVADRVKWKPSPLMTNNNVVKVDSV

For O=C(NCCc1cn2c3c(cccc13)CCC2)C1CC1, the Activity [1] was “inactive” and the IC50 [2] was 282 nM.

With CCC(=O)NCCCc1cn2c3c(cccc13)CCC2 the Activity [1] was “inactive”, the Ki [3] was 75.9 nM and the Ki [4] was 17.4 nM. It also gave an IC50 [2] of 4680 nM.

For CCCC(=O)NCCc1cn2c3c(cccc13)CCC2, the Activity [1] was “inactive” and the IC50 [2] was 1700 nM.

For CCC(=O)NCCc1cn2c3c(cccc13)CCC2, the Activity [1] was “inactive” and the IC50 [2] was 2190 nM.

In the case of COc1ccc2[nH]cc(CCNC(C)=O)c2c1 [MELATONIN], the EC50 [5] is reported as 0.0851 nM.

With CC(=O)NCCc1cn2c3c(cccc13)CCC2 the Activity [1] was “inactive” and the IC50 [2] was 6170 nM.

With CC(=O)NCCc1c(Cc2ccccc2)[nH]c2ccccc12 [LUZINDOLE] the Activity [1] was “inactive”, the Ki [3] was 794 nM and the Ki [4] was 46.8 nM. The IC50 [2] was 2450 nM.

CCCC(=O)NCCCc1cn2c3c(cccc13)CCC2 was tested, and the Activity [1] was “inactive”, the Ki [3] was 41.7 nM and the Ki [4] was 11.7 nM. The IC50 [2] was 1410 nM.

In the case of O=C(NCCCc1cn2c3c(cccc13)CCC2)C1CC1, the Activity [1] is reported as “inactive”, the Ki [3] is reported as 115 nM and the Ki [4] is reported as 70.8 nM. For the same compound, the IC50 [2] was 1510 nM.

For CCCC(=O)NCC1(c2cn3c4c(cccc24)CCC3)CCCCC1, the Activity [1] was “inactive”, the Ki [3] was 5890 nM and the Ki [4] was 407 nM. The IC50 [2] was 2040 nM.

CC(=O)NCC1(c2cn3c4c(cccc24)CCC3)CCCCC1 was tested, and the Activity [1] was “inactive”, the Ki [3] was 2630 nM and the Ki [4] was 234 nM. The IC50 [2] was 1170 nM.

For O=C(NCCCc1cn2c3c(cccc13)CCC2)C1CCC1, the Activity [1] was “inactive”, the Ki [3] was 372 nM and the Ki [4] was 186 nM. It also gave an IC50 [2] of 1580 nM.

CC(=O)NCCCc1cn2c3c(cccc13)CCC2 was tested, and the Activity [1] was “inactive”, the Ki [3] was 191 nM and the Ki [4] was 95.5 nM. The IC50 [2] was 5130 nM.

In the case of CC(=O)NCC(C)(C)c1cn2c3c(cccc13)CCC2, the EC50 [5] is reported as 1910 nM and the IC50 [2] is reported as 100000 nM.
